PglD inh: inhibitors of Campylobacter jejuni PglD acetyltransferase. inhibition, % at 12.5 µM. 0.098% of 360,000 active. purified PglD enzyme, DTNB colorimetric CoA detection; in the data active = inhibition above about 16%, passing the limit was not always enough; inconclusive = no clear call, values can overlap the other calls
Ecoli rRNA inh: inhibitors of bacterial rRNA selective over humanized ribosomes. E. coli WT GFP vs humanized-ribosome RFP mutants, fluorescence, 24 h; stronger effect = lower value; DMSO median 0, no signal -100. GFP signal change (wild-type ribosome), % (no concentration beside the values). 1.6% of 350,000 active. AID 720706;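 active = significant combined selectivity score with lowered wild-type GFP, culture density cut under 30%, mutant RFP and density less affected; inactive = any of these conditions unmet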
HIV Env fusion: HIV envelope-mediated fusion inhibition; HeLa-JRFL Env/CEM21 cell fusion, luciferase; inhibition, % at 12.3 µM; 1.1% of 360,000 active; AID 651610;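 active = mean replicate inhibition score of at least 50 and every replicate individually at or above 50; inconclusive = only one of the two criteria met; inactive = mean below 50 and not all replicates reaching 50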;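 note: 0% = plate neutral controls and 100% = maraviroc near 300 nM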
PGC1a acetyl inh: modulators of PGC1a acetylation; U2OS PGC1a acetylation, AlphaScreen anti-acetyl-lysine; with virally co-expressed GCN5 acetyltransferase; inhibition, % at 15.6 µM; 0.17% of 350,000 active;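 active = every replicate shows inhibition of at least 40%; inconclusive = mean inhibition at least 40% but some replicate below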;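 note: 0% = neutral control wells and 100% = positive control wells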
DENV2 CPE: inhibitors of DENV2 cytopathic effect; DENV2-infected cells, cytopathic effect rescue, plate reader; CPE inhibition, % at 9.99 µM; 1.7% of 350,000 active; AID 651640; in the data active = CPE inhibition above about 20%, passing the limit was not always enough; inconclusive = no clear call, values can overlap the other calls; tested in BHK-21 cells;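 note: 0% = median of neutral control wells and 100% = median of positive control wells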
FN deposition inh: fibronectin deposition inhibition. AH1F fibroblasts, Alexa488-fibronectin deposition fluorescence, overnight. inhibition, % at 12.6 µM. 0.086% of 350,000 active;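 active = mean inhibition across replicates of 30% or more, regardless of how many single replicates reach that level; inconclusive = mean under 30% yet at least half of replicates reach 30%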;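 note: positive control wells lacked labelled fibronectin entirely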
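Material – AH1F fibroblast monolayer, labelled fibronectin deposition · Reagent – labelled fibronectin 24 nM · Timing – 1 h adhesion, overnight exposure · Measured by – fluorescence at 485 nm excitation, 525 nm emission · Read-out – inhibition of fibronectin deposition signal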
PglD confirm: blocks Campylobacter jejuni PglD acetyltransferase activity. shares compounds with PglD inh. Purified C. jejuni PglD, DTNB absorbance 412 nm. inhibition, % at 20 µM. 320 tested, under 10 active. AID 743156;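 active = mean inhibition across replicates of at least 20% with every single replicate also at 20% or more; inconclusive = mean inhibition at least 20% but some replicate falls below 20%; inactive = mean inhibition under 20% and not all replicates reach it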;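 note: initial rate of CoA release by acetyl transfer from AcCoA to the UDP-4-amino sugar; 0% = median of neutral control wells and 100% = median of positive control wells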
An asterisk follows results filed as active; i = inactive; ? = inconclusive; · = not tested or not shown; ! = not confirmed by another sample; [ ] = dose if it differs, or a comment. This is a sample that favours compounds with a hit; in the whole collection about 3.5% have one here.

SMILES	PglD inh	Ecoli rRNA inh	HIV Env fusion	PGC1a acetyl inh	DENV2 CPE	FN deposition inh	others
COc1cccc(NC(=O)N(C)C[C@@H]2OCc3cnnn3CCCC(=O)N([C@@H](C)CO)C[C@@H]2C)c1	12	2	·	5	79*	11
COc1cc(OC)c2c(-c3ccccc3)cc(=O)oc2c1C(CCN1CCN(c2ccccc2)CC1)c1ccc(N(C)C)cc1 (centres undefined)	2	4	-1	-19	-8	-4
CCn1cc(C(=O)NCCCN2CCCC(C)C2)c(=O)c2cc(S(=O)(=O)N3CCOCC3)ccc21 (centres undefined)	24*	-1	4	·	3	-6	PglD confirm=8
C#CCNC(=O)C[C@@H]1C[C@@]2(C(=O)OC)CCCCC=C2N(CCC2=CCCCC2)C1=O	·	-18	37	·	?	21
C[C@H](CO)N1C[C@H](C)[C@H](CN(C)Cc2cncnc2)Oc2ncc(C#CC(C)(C)O)cc2C1=O	-1	5	-5[16.7 µM]	11	4	-6
CCCCCC(=O)N1C[C@@H](n2cc(-c3ccc(F)cc3)nn2)[C@H](O)C[C@@H]1c1ccc(Cl)cc1	-1	-13	-16	15	16	-8
COc1cccc2cc(-c3nnc(-c4ccccc4)o3)c(=O)oc12	21*	14	20	-8	8	-3	PglD confirm=4
COc1ccc(S(=O)(=O)N2CC[C@@H]3[C@@H](CO)Nc4ccc(-c5cccc(C#N)c5)cc4[C@@H]32)cc1	1	-12	·	-20	-7	9
O=C(NCCCN1CCN(c2cccc(Cl)c2)CC1)c1ccc(N2CCCC2=O)cc1	35*	·	·	0	·	·	PglD confirm=6
CC(C)C#Cc1cnc2c(c1)C(=O)N([C@H](C)CO)C[C@H](C)[C@@H](CN(C)C(=O)c1cccc(F)c1)O2	1	2	7[16.7 µM]	-18	-6	-9
Cc1cc(=O)[nH]c(SCC(=O)Nc2ccc(Br)cc2)c1C#N	21*	·	-13	-3	·	-9	PglD confirm=3
CN(c1ccccc1)S(=O)(=O)c1ccc2[nH]c(=O)oc2c1	29*	-3	1	17	-3	9	PglD confirm=3
Nc1ccc(-c2cnc(-c3ccc(N)cc3)nc2)cc1	31*	·	i	-7	·	·	PglD confirm=3
C[C@H]1CN([C@@H](C)CO)C(=O)CCCn2nncc2CO[C@H]1CN(C)C(=O)Nc1cccc(F)c1	2	-1	·	-6	-12	0
C[C@@H]1CN([C@H](C)CO)C(=O)c2cc(NC(=O)Nc3cccc4ccccc34)ccc2O[C@@H]1CN(C)CC1CCCCC1	-1	1	·	-18	?	·
Cc1ccc(-c2nc3cnccn3c2Nc2ccc3c(c2)OCO3)o1	-1	-17*	5	6	5	17
O=S(=O)(c1ccc(F)cc1)N1CCCC(CO)C1 (centres undefined)	33*	·	·	5	·	·	PglD confirm=-2
Cc1ccc(S(=O)(=O)N(C)C[C@@H]2Oc3c(NS(=O)(=O)c4cn(C)cn4)cccc3C(=O)N([C@H](C)CO)C[C@@H]2C)cc1	·	0	·	16	5	·
Cc1cccc(C(=O)NCCNC(=O)c2ccco2)c1	20*	-1	-3	-8	?	-2	PglD confirm=10
CCOC(=O)c1cc2sc(C)cc2n1CCCN1C(=O)c2ccccc2C1=O	-2	·	-15	-11	·	-3
COC(=O)Nc1ccc(S(=O)(=O)Nc2cc(C(F)(F)F)c[nH]c2=O)cc1	31*	4	-11	9	?	-1	PglD confirm=1
COc1ccc(S(=O)(=O)Nc2ccc3c(c2)CC(=O)N([C@H](C)CO)C[C@H](C)[C@H](CN(C)Cc2ccc(Cl)c(Cl)c2)O3)cc1	-3	-2	-57[16.7 µM]	-15	?	·
CCCCC1(Cc2ccc([N+](=O)[O-])cc2)C(=O)N(c2ccccc2)N(c2ccccc2)C1=O	-5	·	133*	-21	·	-11
COCCNc1nc(NCCOc2ccccc2Cl)c2sccc2n1	2	-61	11	8	-2	·
Fc1ccc(CN2CCN(c3ncnc4scc(-c5ccc(F)cc5)c34)CC2)cc1	7	-63	15	-11	6	3
SMILES	PglD inh	Ecoli rRNA inh	HIV Env fusion	PGC1a acetyl inh	DENV2 CPE	FN deposition inh	others
O=C(NCC1CC1)c1ccc(Nc2nc3ccc(Br)cc3[nH]2)cc1	6	-58	-5	-2	14	-3
O=C(c1ccccc1)N1CCN(c2ncnc3sc4c(c23)CCC4)CC1	-3	·	87*	23	·	1
COc1ccc([C@@H]2CC=C(C(=O)O)[C@H](c3ccccc3F)N2S(=O)(=O)c2ccc(C)cc2)cc1OC	-2	-5	-5	·	36*	-11
COc1ccc(NC(=O)N(C)C[C@@H]2Oc3c(NC(=O)Nc4ccc(C(F)(F)F)cc4)cccc3C(=O)N([C@H](C)CO)C[C@H]2C)cc1	·	-3	29[16.7 µM]	·	·	·
CCN1C(=O)CC(N2CCN(c3ccc(Cl)cc3)CC2)C1=O (centres undefined)	35*	·	·	-5	·	·	PglD confirm=2
CC(=O)N1CC(=O)N2[C@H](CO)[C@H](c3ccc(C#CC(C)C)cc3)[C@@H]2C1	·	1	·	-9	7	·
CC(C)(C)OC(=O)C[C@H]1C/C=C\C[C@@H](CC(=O)NCCO)C(=O)N2CCC[C@H]2COC1=O	2	17	8	2	-4	-4
CCNC(=O)C1CC(=O)N(Cc2ccc3c(c2)OCO3)C(=Nc2ccc(OCC)cc2)S1 (centres undefined)	24*	·	-5	-6	·	-3	PglD confirm=-7
C[C@H]1CN([C@@H](C)CO)S(=O)(=O)c2ccc(C#CC(C)(C)O)cc2O[C@@H]1CN(C)C(=O)C1CCCCC1	2	0	-60[16.7 µM]	-5	-12	·
C[C@H]1CN([C@@H](C)CO)C(=O)Cc2cc(NC(=O)c3ccncc3)ccc2O[C@H]1CN(C)Cc1ccc(C(=O)Nc2ccccc2N)cc1	0	-2	-225[16.7 µM]	-6	58*	·
COc1ccc([N+](=O)[O-])cc1NC(=O)CCN1CCOCC1	21*	5	-9	4	1	8	PglD confirm=-4
O=C(NNC(=S)Nc1cccc(Cl)c1)c1ccccc1	1	-50	-20	1	-11	·
CO[C@@H]1CN(C)C(=O)c2cc(NC(=O)c3cc(C)on3)ccc2OC[C@@H](C)NC[C@@H]1C	-2	2	7[16.7 µM]	12	0	-10

Compound activity (PubChem BioAssay)
